Experimental data: ChEMBL document CHEMBL1128448, “Synthesis and antifungal activity of new azole derivatives containing an N-acylmorpholine ring” (1995)
Values after ≈ are worked out from the molar mass of the structure shown.

Key:
Cryptococcus neoformans [1] = experiment: Evaluation of In vitro antifungal activity against Cryptococcus neoformans 87 by broth macro dilution method; type: functional
How it was run: (§1)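 Yeast MIC and MFC by broth macrodilution per NCCLS M27-P in RPMI-1640 buffered with 0.165 M MOPS. Fluconazole in sterile water, other drugs in DMSO. C. parapsilosis ATCC 22019 is the reference strain in each run. MIC is the lowest concentration with turbidity ≤ the 80% inhibition standard. For MFC, 0.04 mL from clear tubes is plated on Sabouraud agar; MFC is the lowest concentration giving ≤1 colony.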

Candida albicans [2] = experiment: Evaluation of […] antifungal activity against Candida albicans 60 by broth macro dilution method; type: functional; how it was run: as §1
Candida albicans [3] = experiment: Evaluation of In vitro antifungal activity against Candida albicans 60 by broth macro dilution method
Rattus norvegicus [4] = experiment: In vivo evaluation of antifungal activity against vaginal candidosis in rat at dose 0.1 mg/kg on 10th day; type: functional
How it was run: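 Groups of 10 female Wistar rats given estradiol 25 mg/kg sc on day -5, then vaginally inoculated with C. albicans on day 0. Infection is confirmed by culture of day-3 swabs. Compound is dosed orally once daily on days 3–5; controls get vehicle. Cure is scored by culture of vaginal swabs taken on days 10 and 15.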

Candida albicans [5] = experiment: In vivo evaluation of minimum inhibitory concentration against Candida albicans 60; type: functional
How it was run: (§2)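 Broth macrodilution MIC following NCCLS M27-P, in RPMI-1640 buffered with 0.165 M MOPS. Fluconazole was dissolved in water and other drugs in DMSO. C. parapsilosis ATCC 22019 served as the reference strain in every run. MIC was the lowest concentration giving turbidity at or below the 80% inhibition standard.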

Candida albicans [6] = experiment: Evaluation of In vitro antifungal activity against Candida albicans ATCC 10231 by broth macro dilution method; type: functional; how it was run: as §1
Cryptococcus neoformans [7] = experiment: Evaluation of In vitro antifungal activity against Cryptococcus neoformans 74 by broth macro dilution method; type: functional; how it was run: as §1
Mus musculus [8] = experiment: In vivo evaluation of % survival rate after peroral administration on 3rd day at dose 0.5 mg/kg(as a water solution in (hydroxypropyl -beta-cyclodextrin)); type: functional; details: route oral
How it was run: (§3)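 Groups of 10 male mice were infected iv with 0.2 mL of C. albicans at (2-8) × 10^7 cfu/mL. Oral doses were given at 1, 4 and 24 h post-infection. Vehicle-only controls were included, with at least 90% control mortality by day 3. Percent survival was recorded on days 3, 5, 7 and 9.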

Nakaseomyces glabratus [9] = experiment: In vitro evaluation of minimum inhibitory concentration against Torulopsis glabrata 78; type: functional
How it was run: (§4)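 Stocks are 800 μg/mL in 50% ethanol. Each plate gets 10 μL of inoculum at 10^5 cfu/mL. Incubation at 25 °C, 48 h for yeasts and 120 h for dermatophytes and molds. Organisms are ATCC strains or clinical isolates.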

Candida albicans [10] = experiment: Evaluation of In vitro antifungal activity against Candida albicans 2.01 by broth macro dilution method; type: functional; how it was run: as §1
Nakaseomyces glabratus [11] = experiment: Evaluation of In vitro antifungal activity against Torulopsis glabrata 78 by broth macro dilution method; type: functional; how it was run: as §1
Mus musculus [12] = experiment: In vivo evaluation of % survival rate after peroral administration on 5th day at dose 0.5 mg/kg(as a water solution in (hydroxypropyl -beta-cyclodextrin)); type: functional; details: route oral; how it was run: as §3
Candida albicans [13] = experiment: Evaluation of In vitro antifungal activity against Candida albicans 76 by broth macro dilution method; type: functional; how it was run: as §1
Trichophyton benhamiae = experiment: In vitro evaluation of minimum inhibitory concentration against Trichophyton mentagrophytes 23; type: functional, Arthroderma benhamiae; how it was run: as §4
Candida parapsilosis = experiment: In vitro evaluation of minimum inhibitory concentration against Candida parapsilosis 61; type: functional; how it was run: as §4
Aspergillus fumigatus = experiment: In vitro evaluation of minimum inhibitory concentration against Aspergillus fumigatus 33; type: functional; how it was run: as §4
Pichia kudriavzevii = experiment: Evaluation of In vitro antifungal activity against Candida krusei C64 by broth macro dilution method; type: functional; how it was run: as §1
Rhodotorula mucilaginosa = experiment: In vitro evaluation of minimum inhibitory concentration against Rhodotorula rubra 16; type: functional; how it was run: as §4
Mus sp. [14] = experiment: In vivo evaluation of % survival rate after peroral administration on 9th day at dose 1 mg/kg; type: functional; details: route oral, 1 mg/kg
Kluyveromyces marxianus [15] = experiment: Evaluation of In vitro antifungal activity against yeasts by broth macro dilution method; type: functional; how it was run: as §1
Candida albicans [16] = experiment: In vitro evaluation of minimum inhibitory concentration against Candida albicans 76; type: functional; how it was run: as §4
Rattus norvegicus [17] = experiment: In vivo evaluation of antifungal activity against vaginal candidosis in rat at dose 0.25 mg/kg on 10th day; type: functional
How it was run: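 Groups of 10 female Wistar rats given estradiol 25 mg/kg sc on day -5, infected intravaginally with C. albicans by sterile swab on day 0; infection confirmed on day 3 by swab culture (TSB, then Sabouraud agar). Oral dosing once daily on days 3, 4, 5; vehicle controls. Vaginal swabs cultured on days 10 and 15; read-out % cured (culture-negative).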

Kluyveromyces marxianus [18] = experiment: In vitro evaluation of minimum inhibitory concentration against Candida pseudotropicalis 13; type: functional; how it was run: as §4
Kluyveromyces marxianus [19] = experiment: Evaluation of In vitro antifungal activity against Candida pseudotropicalis ATCC 28838 by broth macro dilution method; type: functional; how it was run: as §1
Candida tropicalis = experiment: Evaluation of In vitro antifungal activity against Candida tropicalis 2.11 by broth macro dilution method; type: functional; how it was run: as §1
Mus sp. [20] = experiment: In vivo evaluation of % survival rate after peroral administration on 9th day at dose 0.5 mg/kg; type: functional; details: route oral, 0.5 mg/kg
Candida albicans [21] = experiment: In vivo evaluation of minimum inhibitory concentration against Candida albicans 406; type: functional; how it was run: as §2
Microsporum canis = experiment: In vitro evaluation of minimum inhibitory concentration against Microsporum canis 47; type: functional; how it was run: as §4

## C[C@H]1N(C(=O)c2ccc(C(F)(F)F)cc2)CCO[C@@]1(Cn1cncn1)c1ccc(F)cc1F (stereo in doubt; (-)-41)
Cryptococcus neoformans [1]
  MFC: > 64 µg/mL
  MIC: 2 µg/mL (≈ 4.29 µM)
Candida albicans [2]
  MIC: 0.25 µg/mL (≈ 0.536 µM)
Candida albicans [3]
  MFC: > 64 µg/mL
Rattus norvegicus [4]
  Cure rate: 10%
Candida albicans [5]
  MIC: 0.31 µg/mL (≈ 0.665 µM)
Candida albicans [6]
  MFC: > 64 µg/mL
  MIC: 0.25 µg/mL (≈ 0.536 µM)
Cryptococcus neoformans [7]
  MFC: 0.25 µg/mL (≈ 0.536 µM)
  MIC: 0.125 µg/mL (≈ 0.268 µM)
Mus musculus [8]
  survival at 0.5 mg/kg: 100%
Nakaseomyces glabratus [9]
  MIC: 10 µg/mL (≈ 21.4 µM)
Candida albicans [10]
  MFC: > 64 µg/mL
  MIC: 0.25 µg/mL (≈ 0.536 µM)
Nakaseomyces glabratus [11]
  MFC: > 64 µg/mL
  MIC: 16 µg/mL (≈ 34.3 µM)
Mus musculus [12]
  survival at 0.5 mg/kg: 100%
Candida albicans [13]
  MFC: > 64 µg/mL
  MIC: 0.125 µg/mL (≈ 0.268 µM)
Trichophyton benhamiae
  MIC: 40 µg/mL (≈ 85.8 µM)
Candida parapsilosis
  MIC: 10 µg/mL (≈ 21.4 µM)
Aspergillus fumigatus
  MIC: 40 µg/mL (≈ 85.8 µM)
Pichia kudriavzevii
  MFC: > 64 µg/mL
  MIC: 32 µg/mL (≈ 68.6 µM)
Rhodotorula mucilaginosa
  MIC: 5 µg/mL (≈ 10.7 µM)
Mus sp. [14]
  Survival: 70%
Kluyveromyces marxianus [15]
  MIC: 0.125 µg/mL (≈ 0.268 µM)
Candida albicans [16]
  MIC: 1.25 µg/mL (≈ 2.68 µM)
Rattus norvegicus [17]
  Cure rate: 40%
Kluyveromyces marxianus [18]
  MIC: 40 µg/mL (≈ 85.8 µM)
Kluyveromyces marxianus [19]
  MFC: 32 µg/mL (≈ 68.6 µM)
Candida tropicalis
  MFC: > 64 µg/mL
  MIC: 4 µg/mL (≈ 8.58 µM)
Mus sp. [20]
  Survival: 40%
Candida albicans [21]
  MIC: 0.15 µg/mL (≈ 0.322 µM)
Microsporum canis
  MIC: 20 µg/mL (≈ 42.9 µM)
